Data from ChEMBL document CHEMBL1157464, “1-[(3-Aryloxy-3-aryl)propyl]-1H-imidazoles, new imidazoles with potent activity against Candida albicans and dermatophytes. Synthesis, structure-activity relationship, and molecular modeling studies” (J Med Chem, 2008).
≈ marks a conversion by molar mass, not a printed value.

Key:
Candida albicans [1] = experiment: Antifungal activity against Candida albicans ATCC 10261 at 35 degC after 48 hrs by broth microdilution test; format: functional; details: for MIC50: read-out: MIC50
Outline: (§1)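 Broth microdilution per NCCLS M27-A2. Stocks in 100% DMSO, diluted in RPMI 1640 with 0.165 M MOPS at pH 7.0; final range 0.25–128 µg/mL. Inoculum 1000–5000 cells/mL from SDA subcultures. […] C. parapsilosis ATCC22019 served as QC strain.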

Arthrodermataceae [2] = experiment: Antifungal activity against dermatophytes at 28 degC after 7 days by broth microdilution test; format: functional; details: 168 h
Outline: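 Ten clinical isolates (two M. canis, five M. gypseum, three T. mentagrophytes) tested by NCCLS M38-A broth microdilution in MOPS-buffered RPMI 1640, pH 7.0, over 0.25–128 µg/mL. Conidial/hyphal suspension from PDA slants (28 °C, 7 days) adjusted to 65–70% transmittance at OD530, then diluted 1:50.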

Candida albicans [3] = experiment: Antifungal activity against Candida albicans ATCC 10261 at 35 degC after 48 to 96 hrs by broth microdilution test; format: functional
Outline: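 Minimal fungicidal concentration for Candida. […] MFC is the lowest concentration allowing fewer than two colonies (99% killing).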

Candida albicans [4] = experiment: Antifungal activity against fluconazole-resistant Candida albicans isolated from oropharyngeal or vaginal disease patient after 48 hrs by broth microdilution test; format: functional
Candida parapsilosis = experiment: Antifungal activity against Candida parapsilosis ATCC 22019 at 35 degC after 48 hrs by broth microdilution test; format: functional; details: for MFC: read-out: MFC; outline: as §1
Candida albicans [5] = experiment: Antifungal activity against fluconazole-sensitive Candida albicans Fe40 at 35 degC after 48 hrs by broth microdilution test; format: functional; outline: as §1
[6] = Cytotoxicity against human K562 cells after assessed as reduction of cell viability 24 hrs by MTT assay; format: cell-based
Outline: (§2)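 U937 and K562 cells, from ATCC, plated at 5 × 10^4/mL in phenol-red-free RPMI-1640 with 20% FBS and penicillin/streptomycin. Compounds added 2 h later at 25–100 µg/mL, then 24 h at 37 °C. MTT at 1 mg/mL for 3 h, formazan dissolved in isopropanol with 0.1 N HCl, absorbance read at 570 nm. CC50 is the concentration reducing viability by 50% versus the drug-free control.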

[7] = Cytotoxicity against human U937 cells assessed as reduction of cell viability after 24 hrs by MTT assay; format: cell-based, U-937; outline: as §2
Arthrodermataceae [8] = experiment: Antifungal activity against dermatophytes at 28 degC after 48 to 96 hrs by broth microdilution test
Arthrodermataceae [9] = experiment: Antifungal activity against dermatophytes at 28 degC after 5 days by broth microdilution test; details: for MFC: Arthrodermataceae
[10] = Therapeutic index, ratio of CC50 for human U937 cells to MIC90 for Candida albicans ATCC 10261; format: cell-based, U-937
Outline: (§3)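 Therapeutic index calculated as CC50 in the given cell line divided by MIC90.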

[11] = Therapeutic index, ratio of CC50 for human K562 cells to MIC90 for Candida albicans ATCC 10261; format: cell-based; outline: as §3
[12] = Candida albicans, ATCC 10261, 48 h, read-out: MIC
[13] = Candida albicans, ATCC 10261, 48 h
[14] = Candida albicans, ATCC 10261, 48 h, read-out: MIC90
[15] = Candida albicans, ATCC 10261, read-out: MFC
[16] = Lodderomyces parapsilosis, ATCC 22019, 48 h
[17] = Lodderomyces parapsilosis, ATCC 22019, 48 h, read-out: MIC

Compound	MIC (Candida albicans [1]; [12])	MIC50 (Candida albicans [1]; [13])	MIC90 (Candida albicans [1]; [14])	MIC (Arthrodermataceae [2])	MIC50 (Arthrodermataceae [2])	MIC90 (Arthrodermataceae [2])	MFC50 (Candida albicans [3])	MFC90 (Candida albicans [3])	MFC (Candida albicans [3]; [15])	MIC (Candida albicans [4])	MFC (Candida parapsilosis; [16])	MIC (Candida parapsilosis; [17])	MIC (Candida albicans [5])	CC50 at 24 h [6]	CC50 at 24 h [7]	MFC50 (Arthrodermataceae [8])	MFC90 (Arthrodermataceae [9])	MFC (Arthrodermataceae [9])	selectivity ratio [10]	selectivity ratio [11]	other results
Cc1ccc(OC(CCn2ccnc2)c2ccc(F)cc2)cc1 (configuration not stated)	7 µg/mL (≈ 22.6 µM)	4 µg/mL (≈ 12.9 µM)	8 µg/mL (≈ 25.8 µM)	10 µg/mL (≈ 32.2 µM)	8 µg/mL (≈ 25.8 µM)	16 µg/mL (≈ 51.6 µM)	16 µg/mL (≈ 51.6 µM)	32 µg/mL (≈ 103 µM)	23 µg/mL (≈ 74.1 µM)	9.6 µg/mL (≈ 30.9 µM)	32 µg/mL (≈ 103 µM)	4 µg/mL (≈ 12.9 µM)	4 µg/mL (≈ 12.9 µM)	383 µM	120 µM	16 µg/mL (≈ 51.6 µM)	16 µg/mL (≈ 51.6 µM)	16 µg/mL (≈ 51.6 µM)	–	–	–
Clc1ccc(OC(CCn2ccnc2)c2ccccc2)cc1 (configuration not stated)	3.3 µg/mL (≈ 10.5 µM)	2 µg/mL (≈ 6.39 µM)	4 µg/mL (≈ 12.8 µM)	18.4 µg/mL (≈ 58.8 µM)	16 µg/mL (≈ 51.2 µM)	32 µg/mL (≈ 102 µM)	8 µg/mL (≈ 25.6 µM)	16 µg/mL (≈ 51.2 µM)	10.3 µg/mL (≈ 32.9 µM)	6.4 µg/mL (≈ 20.5 µM)	32 µg/mL (≈ 102 µM)	4 µg/mL (≈ 12.8 µM)	2 µg/mL (≈ 6.39 µM)	256 µM	200 µM	16 µg/mL (≈ 51.2 µM)	32 µg/mL (≈ 102 µM)	25.6 µg/mL (≈ 81.8 µM)	–	–	–
Clc1ccc(OC(CCn2ccnc2)c2ccccc2)c(Cl)c1 (racemic)	–	8 µg/mL (≈ 23 µM)	–	9.2 µg/mL (≈ 26.5 µM)	8 µg/mL (≈ 23 µM)	8 µg/mL (≈ 23 µM)	8 µg/mL (≈ 23 µM)	16 µg/mL (≈ 46.1 µM)	–	7.2 µg/mL (≈ 20.7 µM)	8 µg/mL (≈ 23 µM)	–	2 µg/mL (≈ 5.76 µM)	121 µM	166 µM	16 µg/mL (≈ 46.1 µM)	32 µg/mL (≈ 92.2 µM)	28.8 µg/mL (≈ 82.9 µM)	–	–	MIC (Candida albicans [1]): 5.3 µg/mL (≈ 15.3 µM); MIC90 (Candida albicans [1]): 8 µg/mL (≈ 23 µM); MFC (Candida albicans [3]): 11.4 µg/mL (≈ 32.8 µM); MIC (Candida parapsilosis): 2 µg/mL (≈ 5.76 µM)
CC(=O)N1CCN(c2ccc(OCC3COC(Cn4ccnc4)(c4ccc(Cl)cc4Cl)O3)cc2)CC1 (configuration not stated) [KETOCONAZOLE]	5.9 µg/mL (≈ 11.1 µM)	4 µg/mL (≈ 7.53 µM)	8 µg/mL (≈ 15.1 µM)	1.6 µg/mL (≈ 3.01 µM)	1 µg/mL (≈ 1.88 µM)	2 µg/mL (≈ 3.76 µM)	16 µg/mL (≈ 30.1 µM)	32 µg/mL (≈ 60.2 µM)	16.3 µg/mL (≈ 30.7 µM)	20 µg/mL (≈ 37.6 µM)	0.5 µg/mL (≈ 0.941 µM)	0.06 µg/mL (≈ 0.113 µM)	4 µg/mL (≈ 7.53 µM)	102 µM	125 µM	8 µg/mL (≈ 15.1 µM)	8 µg/mL (≈ 15.1 µM)	6.6 µg/mL (≈ 12.4 µM)	15.6	12.8	–
Cc1ccc(OC(CCCn2ccnc2)c2ccc(Cl)cc2)cc1 (configuration not stated)	2.1 µg/mL (≈ 6.16 µM)	2 µg/mL (≈ 5.87 µM)	4 µg/mL (≈ 11.7 µM)	–	–	–	4 µg/mL (≈ 11.7 µM)	8 µg/mL (≈ 23.5 µM)	5.6 µg/mL (≈ 16.4 µM)	–	0.25 µg/mL (≈ 0.733 µM)	0.03 µg/mL (≈ 0.088 µM)	–	259 µM	350 µM	–	–	–	87.5	64.8	–
Cc1ccc(OC(CCn2ccnc2)c2ccc(C)cc2)cc1 (configuration not stated)	4 µg/mL (≈ 13.1 µM)	4 µg/mL (≈ 13.1 µM)	4 µg/mL (≈ 13.1 µM)	8 µg/mL (≈ 26.1 µM)	8 µg/mL (≈ 26.1 µM)	8 µg/mL (≈ 26.1 µM)	16 µg/mL (≈ 52.2 µM)	32 µg/mL (≈ 104 µM)	20.5 µg/mL (≈ 66.9 µM)	4.8 µg/mL (≈ 15.7 µM)	8 µg/mL (≈ 26.1 µM)	2 µg/mL (≈ 6.53 µM)	4 µg/mL (≈ 13.1 µM)	191 µM	263 µM	32 µg/mL (≈ 104 µM)	32 µg/mL (≈ 104 µM)	30.4 µg/mL (≈ 99.2 µM)	–	–	–
Clc1ccc(COC(Cn2ccnc2)c2ccc(Cl)cc2Cl)cc1 (configuration not stated) [ECONAZOLE]	4.3 µg/mL (≈ 11.3 µM)	4 µg/mL (≈ 10.5 µM)	8 µg/mL (≈ 21 µM)	2.1 µg/mL (≈ 5.5 µM)	1 µg/mL (≈ 2.62 µM)	4 µg/mL (≈ 10.5 µM)	16 µg/mL (≈ 41.9 µM)	32 µg/mL (≈ 83.8 µM)	15 µg/mL (≈ 39.4 µM)	–	2 µg/mL (≈ 5.24 µM)	2 µg/mL (≈ 5.24 µM)	–	70 µM	108 µM	4 µg/mL (≈ 10.5 µM)	8 µg/mL (≈ 21 µM)	6 µg/mL (≈ 15.7 µM)	13.5	8.8	–
